According to ChEMBL document CHEMBL3124843, “Synthesis, cytostatic, antimicrobial, and anti-HCV activity of 6-substituted 7-(het)aryl-7-deazapurine ribonucleosides” (J Med Chem, 2014):
Activity calls are given as the source filed them. How the calls were made is not given here.

Columns and labels:
Pseudomonas aeruginosa [1] = experiment: Antibacterial activity against Pseudomonas aeruginosa CCM 3955 after 24 hrs; assay type: functional, organism-based
BJ = experiment: Cytostatic activity against human BJ cells after 72 hrs by MTT assay; assay type: ADME, cell-based
Summary of the method: (§1)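 IC50 is the concentration that cuts cell growth by 50%, read by quantitative metabolic MTT staining after a 3-day treatment. The resistant sublines were made by raising the concentration of the cytotoxic drug step by step. CEM-DNR-bulk (daunorubicin-selected) stably overexpresses mrp-1. K562-TAX (paclitaxel-selected) expresses only mdr-1. HCT116p53−/− carries null p53 alleles. BJ and MRC-5 are nonmalignant fibroblasts.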

K562 [2] = experiment: Cytostatic activity against paclitaxel-resistant human K562 cells after 72 hrs by MTT assay; assay type: functional, cell-based; settings: K562, 72 h; summary of the method: as §1
[3] = Antiproliferative activity against human HeLaS3 cells after 72 hrs by XTT assay; assay type: functional, cell-based; settings: HeLa S3, 72 h
Summary of the method: (§2)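 Antiproliferative test on HL-60 promyelocytic leukemia and HeLa S3 cervical carcinoma cells growing in liquid suspension.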

[4] = Cytotoxicity against human HuH7 cells infected with Hepatitis C virus subtype 1b; assay type: cell-based, Huh-7
HepG2 = experiment: Antiproliferative activity against human HepG2 cells after 72 hrs by XTT assay; assay type: functional, cell-based; settings: HepG2, 72 h
A549 = experiment: Cytostatic activity against human A549 cells after 72 hrs by MTT assay; assay type: functional, cell-based; settings: A549, 72 h; summary of the method: as §1
Candida albicans = experiment: Antifungal activity against Candida albicans after 48 hrs; assay type: functional, organism-based
CCRF-CEM = experiment: Cytostatic activity against human CCRF-CEM cells after 72 hrs by MTT assay; assay type: functional, cell-based; summary of the method: as §1
Candida parapsilosis = experiment: Antifungal activity against Candida parapsilosis after 48 hrs; assay type: functional, organism-based
MRC5 = experiment: Cytostatic activity against human MRC5 cells after 72 hrs by MTT assay; assay type: ADME, cell-based; settings: MRC5, 72 h; summary of the method: as §1
HL-60 = experiment: Antiproliferative activity against human HL60 cells after 72 hrs by XTT assay; assay type: functional, cell-based; settings: HL-60, 72 h; summary of the method: as §2
HCT-116 [5] = experiment: Cytostatic activity against human HCT116 cells after 72 hrs by MTT assay; assay type: functional, cell-based; settings: HCT-116, 72 h; summary of the method: as §1
K562 [6] = experiment: Cytostatic activity against human K562 cells after 72 hrs by MTT assay; assay type: functional, cell-based; settings: K562, 72 h; summary of the method: as §1
Hepatitis C virus [7] = experiment: Antiviral activity against Hepatitis C virus subtype 2a infected in human HuH7 cells; assay type: functional, organism-based, Hepacivirus hominis; settings: genotype 2a, Huh-7
[8] = Cytostatic activity against human CEM-DNR-bulk cells after 72 hrs by MTT assay; assay type: functional, cell-based; summary of the method: as §1
Staphylococcus aureus [9] = experiment: Antibacterial activity against Staphylococcus aureus CCM 3953 after 24 hrs; assay type: functional, organism-based
Staphylococcus aureus [10] = experiment: Antibacterial activity against methicillin-resistant Staphylococcus aureus MRSA 4591 after 24 hrs; assay type: functional, organism-based
[11] = Cytotoxicity against human HuH7 cells infected with Hepatitis C virus subtype 2a; assay type: cell-based, Huh-7
Escherichia coli [12] = experiment: Antibacterial activity against multi-resistant Escherichia coli C/16702 after 24 hrs; assay type: functional, organism-based
HCT-116 [13] = experiment: Cytostatic activity against p53-deficient human HCT116 cells after 72 hrs by MTT assay; assay type: functional, cell-based; settings: HCT-116, 72 h; summary of the method: as §1
Hepatitis C virus [14] = experiment: Antiviral activity against Hepatitis C virus subtype 1b infected in human HuH7 cells; assay type: functional, organism-based, Hepacivirus hominis; settings: genotype 1b, Huh-7
Candida tropicalis = experiment: Antifungal activity against Candida tropicalis after 48 hrs; assay type: functional, organism-based
Pseudomonas aeruginosa [15] = experiment: Antibacterial activity against multi-resistant Pseudomonas aeruginosa A/16575 after 24 hrs; assay type: functional, organism-based
Escherichia coli [16] = experiment: Antibacterial activity against Escherichia coli CCM 3954 after 24 hrs; assay type: functional, organism-based
[17] = system: Staphylococcus haemolyticus; experiment: Antibacterial activity against methicillin-resistant Staphylococcus haemolyticus A/16568 after 24 hrs; assay type: functional, organism-based
Pichia kudriavzevii = experiment: Antifungal activity against Candida crusei after 48 hrs; assay type: functional, organism-based
Enterococcus faecalis = experiment: Antibacterial activity against Enterococcus faecalis CCM 4224 after 24 hrs; assay type: functional, organism-based

| SMILES | Activity (Pseudomonas aeruginosa [1]) | IC50 (BJ) [µM] | IC50 (K562 [2]) [µM] | IC50 [3] [µM] | CC50 [4] [µM] | IC50 (HepG2) [µM] | IC50 (A549) [µM] | Activity (Candida albicans) | IC50 (CCRF-CEM) [µM] | Activity (Candida parapsilosis) | IC50 (MRC5) [µM] | IC50 (HL-60) [µM] | IC50 (HCT-116 [5]) [µM] | IC50 (K562 [6]) [µM] | EC50 (Hepatitis C virus [7]) [µM] | IC50 [8] [µM] | Activity (Staphylococcus aureus [9]) | Activity (Staphylococcus aureus [10]) | CC50 [11] [µM] | Activity (Escherichia coli [12]) | further results |
| --- | --- | --- | --- | --- | --- | --- | --- | --- | --- | --- | --- | --- | --- | --- | --- | --- | --- | --- | --- | --- | --- |
| COc1nc(N)nc2c1c(-c1ccccc1)cn2[C@@H]1O[C@H](CO)[C@@H](O)[C@H]1O | inactive | > 100 | > 20 | > 20 | > 44 | > 20 | > 20 | inactive | > 20 | inactive | > 100 | > 20 | > 20 | > 20 | > 44 | > 20 | inactive | inactive | > 44 | inactive | IC50 (HCT-116 [13]): > 20 µM; EC50 (Hepatitis C virus [14]): > 44 µM; Activity (Candida tropicalis): inactive; Activity (Pseudomonas aeruginosa [15]): inactive; Activity (Escherichia coli [16]): inactive; Activity [17]: inactive; Activity (Pichia kudriavzevii): inactive; Activity (Enterococcus faecalis): inactive |
| Cc1ncnc2c1ccn2[C@@H]1O[C@H](CO)[C@@H](O)[C@H]1O | inactive | 0.07 | 0.05 | 0.02 | 0.23 | 0.06 | 0.03 | inactive | 0.01 | inactive | 0.09 | 0.02 | 0.03 | 0.01 | 0.02 | 0.05 | inactive | inactive | 0.12 | inactive | IC50 (HCT-116 [13]): 0.06 µM; EC50 (Hepatitis C virus [14]): 0.02 µM; Activity (Candida tropicalis): inactive; Activity (Pseudomonas aeruginosa [15]): inactive; Activity (Escherichia coli [16]): inactive; Activity [17]: inactive; Activity (Pichia kudriavzevii): inactive; Activity (Enterococcus faecalis): inactive |
| CN(C)c1ncnc2c1c(-c1cc3ccccc3o1)cn2[C@@H]1O[C@H](CO)[C@@H](O)[C@H]1O | inactive | > 100 | > 20 | > 20 | > 44 | > 20 | > 20 | inactive | > 20 | inactive | > 100 | > 20 | > 20 | > 20 | > 44 | > 20 | inactive | inactive | > 44 | inactive | IC50 (HCT-116 [13]): > 20 µM; EC50 (Hepatitis C virus [14]): 19.2 µM; Activity (Candida tropicalis): inactive; Activity (Pseudomonas aeruginosa [15]): inactive; Activity (Escherichia coli [16]): inactive; Activity [17]: inactive; Activity (Pichia kudriavzevii): inactive; Activity (Enterococcus faecalis): inactive |
| O=c1[nH]cnc2c1c(-c1ccoc1)cn2[C@@H]1O[C@H](CO)[C@@H](O)[C@H]1O | inactive | > 100 | 14.5 | > 20 | > 44 | 12.1 | > 20 | inactive | 9.03 | inactive | > 100 | 6.37 | 10.3 | 12.5 | 22.3 | > 20 | inactive | inactive | > 44 | inactive | IC50 (HCT-116 [13]): 14.8 µM; EC50 (Hepatitis C virus [14]): 4.54 µM; Activity (Candida tropicalis): inactive; Activity (Pseudomonas aeruginosa [15]): inactive; Activity (Escherichia coli [16]): inactive; Activity [17]: inactive; Activity (Pichia kudriavzevii): inactive; Activity (Enterococcus faecalis): inactive |
| CNc1ncnc2c1c(-c1ccoc1)cn2[C@@H]1O[C@H](CO)[C@@H](O)[C@H]1O | inactive | 96.3 | > 20 | > 20 | > 44 | > 20 | > 20 | inactive | > 20 | inactive | > 100 | > 15 | > 20 | > 20 | > 44 | > 20 | inactive | inactive | > 44 | inactive | IC50 (HCT-116 [13]): > 20 µM; EC50 (Hepatitis C virus [14]): 35.9 µM; Activity (Candida tropicalis): inactive; Activity (Pseudomonas aeruginosa [15]): inactive; Activity (Escherichia coli [16]): inactive; Activity [17]: inactive; Activity (Pichia kudriavzevii): inactive; Activity (Enterococcus faecalis): inactive |
| C#Cc1cn([C@@H]2O[C@H](CO)[C@@H](O)[C@H]2O)c2ncnc(SC)c12 | inactive | 68.6 | 0.07 | 0.11 | > 44 | > 15 | 0.14 | inactive | > 20 | inactive | > 100 | 0.05 | 0.03 | 0.03 | > 44 | 0.11 | inactive | inactive | > 44 | inactive | IC50 (HCT-116 [13]): 0.09 µM; EC50 (Hepatitis C virus [14]): 0.21 µM; Activity (Candida tropicalis): inactive; Activity (Pseudomonas aeruginosa [15]): inactive; Activity (Escherichia coli [16]): inactive; Activity [17]: inactive; Activity (Pichia kudriavzevii): inactive; Activity (Enterococcus faecalis): inactive |
| Nc1nc(N)c2c(-c3cc4ccccc4o3)cn([C@@H]3O[C@H](CO)[C@@H](O)[C@H]3O)c2n1 | inactive | > 100 | > 20 | > 20 | > 44 | > 20 | > 20 | inactive | > 20 | inactive | 78.5 | > 15 | > 20 | 18.6 | 11.5 | > 20 | inactive | inactive | > 44 | inactive | IC50 (HCT-116 [13]): 14 µM; EC50 (Hepatitis C virus [14]): 5.58 µM; Activity (Candida tropicalis): inactive; Activity (Pseudomonas aeruginosa [15]): inactive; Activity (Escherichia coli [16]): inactive; Activity [17]: inactive; Activity (Pichia kudriavzevii): inactive; Activity (Enterococcus faecalis): inactive |
| O=c1[nH]cnc2c1c(-c1cccs1)cn2[C@@H]1O[C@H](CO)[C@@H](O)[C@H]1O | inactive | > 100 | > 20 | > 20 | > 44 | > 20 | > 20 | inactive | > 20 | inactive | > 100 | > 20 | > 20 | > 20 | > 44 | > 20 | inactive | inactive | > 44 | inactive | IC50 (HCT-116 [13]): > 20 µM; EC50 (Hepatitis C virus [14]): > 44 µM; Activity (Candida tropicalis): inactive; Activity (Pseudomonas aeruginosa [15]): inactive; Activity (Escherichia coli [16]): inactive; Activity [17]: inactive; Activity (Pichia kudriavzevii): inactive; Activity (Enterococcus faecalis): inactive |
| CSc1ncnc2c1c(-c1cccs1)cn2[C@@H]1O[C@H](CO)[C@@H](O)[C@H]1O | inactive | 96.9 | > 20 | 1.96 | > 44 | > 20 | > 20 | inactive | > 20 | inactive | > 100 | 1.13 | > 20 | 11.6 | > 44 | > 20 | inactive | inactive | > 44 | inactive | IC50 (HCT-116 [13]): > 20 µM; EC50 (Hepatitis C virus [14]): 5.42 µM; Activity (Candida tropicalis): inactive; Activity (Pseudomonas aeruginosa [15]): inactive; Activity (Escherichia coli [16]): inactive; Activity [17]: inactive; Activity (Pichia kudriavzevii): inactive; Activity (Enterococcus faecalis): inactive |
